RGS4 inh: RGS4 inhibitors, primary screen, cell-based, HEK293 M3R inducible RGS4, calcium flux; Regulator of G-protein signaling 4 (Homo sapiens), P49798; actives 0.45% (n = 310,000); B-score at 10 µM; AID 463165, 2010; Fluo-4 calcium flux; hits give high values; triggered by carbachol at its EC20;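 active = B-score, a plate-corrected calcium signal, over three deviations above library mean, with baseline fluorescence within five deviations of library mean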;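 also: RGS4 expression induced by doxycycline in cells with stable M3 receptor; B-score is computed from the integrated fluorescence ratio over baseline after carbachol; higher B-score means a larger calcium signal and so more RGS4 inhibition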
Target sequence (P49798 whole entry, looked up): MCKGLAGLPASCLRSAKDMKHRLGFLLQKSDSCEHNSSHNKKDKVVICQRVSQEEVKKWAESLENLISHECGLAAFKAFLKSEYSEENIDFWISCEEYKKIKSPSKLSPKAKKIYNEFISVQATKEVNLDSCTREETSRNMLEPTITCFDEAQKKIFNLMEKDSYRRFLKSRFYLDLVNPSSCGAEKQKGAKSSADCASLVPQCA
MrgX1 allo act: positive allosteric modulators of MrgX1, primary screen, HEK293 cells, Fluo-4 calcium flux. Mas-related G-protein coupled receptor member X1 (Homo sapiens), Q96LB2. AID 588675, 2011. actives 0.63% (n = 310,000). FDSS; hits give high values. B-score at 10 µM;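 active = plate-corrected calcium response at least 3 library SD above typical, normal starting fluorescence, not activating the receptor alone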;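 also: compound read alongside a low EC10 to EC30 dose of BAM8-22 agonist; peak minus trough fluorescence over baseline measured at the second addition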
Target sequence (Q96LB2 whole entry, looked up): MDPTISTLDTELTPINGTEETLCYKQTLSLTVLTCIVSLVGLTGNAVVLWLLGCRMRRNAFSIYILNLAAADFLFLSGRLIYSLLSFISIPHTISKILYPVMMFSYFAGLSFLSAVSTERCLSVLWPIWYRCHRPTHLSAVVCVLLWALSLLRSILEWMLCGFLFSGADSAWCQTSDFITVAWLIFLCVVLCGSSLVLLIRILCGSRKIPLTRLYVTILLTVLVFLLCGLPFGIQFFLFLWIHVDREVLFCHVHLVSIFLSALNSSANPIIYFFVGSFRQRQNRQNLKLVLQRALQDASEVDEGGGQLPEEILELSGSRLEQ
RGS4 pot: RGS4 potentiators or activators, primary screen, cell-based, HEK293 M3R inducible RGS4, calcium flux | carbachol calcium flux Fluo4; hits give low values | B-score at 10 µM | actives 0.92% (n = 310,000) | AID 463111, 2010;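 active = B-score of the integrated calcium signal more than 4 SD below the library mean, with starting fluorescence not abnormally high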;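 also: negative B-score means reduced calcium response which marks RGS4 activation or potentiation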
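Material: M3R-expressing HEK293 line, RGS4 induced by doxycycline | Schedule: Overnight RGS4 induction, 30 min dye load 37 °C, 20 min compound RT | Measured by: Fluo4 fluorescence kinetic imaging of calcium | Read-out: Integrated calcium ratio converted to B score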
MrgX1 ag: agonists of human MrgX1 receptor, primary screen, HEK293 cells, Fluo-4 calcium flux | Fluo-4 calcium fluorescence, agonist mode; hits give high values | Mas-related G-protein coupled receptor member X1 (Homo sapiens), Q96LB2 | actives 0.44% (n = 310,000) | B-score at 10 µM;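 active = calcium response B-score plate-corrected fluorescence ratio at least 3 library SD, with starting fluorescence B-score inside 5 SD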
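Material: MrgX1-expressing HEK293 cells / Dosing: compound as first of three additions / Incubation: overnight seeding, then 1 h dark dye loading / Signal: Fluo-4 NW calcium fluorescence / Evaluation: B-scored fluorescence response ratio / Benchmarks: positive and negative control wells on each plate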
MrgX1 antag: antagonists of human MrgX1 receptor, primary screen, HEK293 cells, Fluo-4 calcium flux; Mas-related G-protein coupled receptor member X1 (Homo sapiens), Q96LB2; BAM8-22 antagonism; hits give low values; B-score at 10 µM; actives 1.3% (n = 310,000);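 active = calcium-response B-score plate-corrected more than 3 library SD below zero, starting fluorescence within 5 deviations, no agonist response on first addition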;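 also: peak minus trough fluorescence over baseline after final BAM8-22 challenge near maximal dose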
A number is an active result. Compounds with a hit are over-represented: about 3.5% of the library has one in this group of screens.

What do the screens show for `Cc1cc(C)n2nc3nc(N4CCCCC4)nc(-c4ccco4)c3c2n1`?
RGS4 inh: inactive; MrgX1 allo act: inactive; RGS4 pot: inactive; MrgX1 ag: inactive; MrgX1 antag: -4.7

What do the screens show for `N#Cc1nccnc1S(=O)(=O)c1cccs1`?
RGS4 inh: inactive; MrgX1 allo act: inactive; RGS4 pot: -7.8; MrgX1 ag: inactive; MrgX1 antag: inactive

How did Clc1cccc(CSc2ncn(-c3ccccc3)n2)c1 do in these assays?
RGS4 inh: inactive; MrgX1 allo act: inactive; RGS4 pot: inactive; MrgX1 ag: inactive; MrgX1 antag: inactive

What do the screens show for `CN1CCN(C(c2ccccc2)c2ccc(Cl)cc2)CC1` (configuration not stated)?
MrgX1 allo act: inactive; MrgX1 ag: inactive; MrgX1 antag: inactive

Results for Cc1cc2nc(CO)[nH]c2cc1C ?
RGS4 inh: inactive; MrgX1 allo act: inactive; RGS4 pot: inactive; MrgX1 ag: inactive; MrgX1 antag: inactive

What do the screens show for `O=C(CSc1nnc(CNc2cccc(C(F)(F)F)c2)n1Cc1ccco1)NCc1ccco1`?
RGS4 inh: inactive; MrgX1 allo act: inactive; RGS4 pot: inactive; MrgX1 ag: inactive; MrgX1 antag: inactive

How did Cc1[nH]c2ccccc2c1C1(O)C(=O)N(C(C)C)c2ccccc21 (configuration not stated) do in these assays?
RGS4 inh: inactive; MrgX1 allo act: inactive; RGS4 pot: inactive; MrgX1 ag: inactive; MrgX1 antag: inactive

Results for O=C(Nc1cccc(Cl)c1)c1ccccc1 ?
MrgX1 allo act: inactive; MrgX1 ag: inactive; MrgX1 antag: inactive

What do the screens show for `CC(C)Nc1nc(Oc2ccc(=O)n(-c3ccccc3)n2)nc(N(C)C)n1`?
RGS4 inh: inactive; MrgX1 allo act: inactive; RGS4 pot: inactive; MrgX1 ag: inactive; MrgX1 antag: inactive

What do the screens show for `CC(C)(C)n1nnnc1C(c1cccnc1)N(Cc1ccccc1)Cc1cccs1` (configuration not stated)?
RGS4 inh: inactive; MrgX1 allo act: inactive; RGS4 pot: inactive; MrgX1 ag: inactive; MrgX1 antag: -5.98

Results for Cc1ccc2c(c1)C=CC(C)(C)S2=O (configuration not stated) ?
RGS4 inh: inactive; MrgX1 allo act: inactive; RGS4 pot: inactive; MrgX1 ag: inactive; MrgX1 antag: inactive

How did O=C(COc1ccc(Cl)cc1Cl)N/N=C/c1ccc[nH]1 do in these assays?
RGS4 inh: inactive; MrgX1 allo act: inactive; RGS4 pot: inactive; MrgX1 ag: inactive; MrgX1 antag: inactive

How did Cc1ccc(-n2c(SCC(N)=O)nnc2-c2ccc(S(=O)(=O)N3CCCCC3)cc2)c(C)c1 do in these assays?
RGS4 inh: inactive; MrgX1 allo act: inactive; RGS4 pot: -7.1; MrgX1 ag: inactive; MrgX1 antag: inactive

Results for Cc1cc(C)[n+](-c2ccc(C(C)C)cc2)c2[nH]c(=O)[nH]c(=O)c12 ?
RGS4 inh: inactive; MrgX1 allo act: inactive; RGS4 pot: -9; MrgX1 ag: inactive; MrgX1 antag: inactive

What do the screens show for `O=C(NCc1ccco1)c1sc(=S)n2c1[nH]c(=O)c1ccccc12`?
RGS4 inh: inactive; MrgX1 allo act: inactive; RGS4 pot: inactive; MrgX1 ag: 56.8; MrgX1 antag: inactive

How did O=C1N/C(=N\S(=O)(=O)c2ccccc2)S/C1=C\c1cc([N+](=O)[O-])ccc1O do in these assays?
RGS4 inh: inactive; MrgX1 allo act: inactive; RGS4 pot: inactive; MrgX1 ag: inactive; MrgX1 antag: inactive

Results for O=C1N/C(=N\S(=O)(=O)Cc2ccccc2)S/C1=C/c1cc([N+](=O)[O-])ccc1O ?
RGS4 inh: inactive; MrgX1 allo act: inactive; RGS4 pot: inactive; MrgX1 ag: inactive; MrgX1 antag: inactive

What do the screens show for `CCN1/C(=C/c2ccc3cc(C)ccc3[n+]2CC)Sc2ccc3sccc3c21`?
RGS4 inh: inactive; MrgX1 allo act: inactive; RGS4 pot: inactive; MrgX1 ag: 39; MrgX1 antag: inactive

How did COc1cc(C(CC(=O)O)n2cnnn2)ccc1OC(C)C (configuration not stated) do in these assays?
RGS4 inh: inactive; MrgX1 allo act: inactive; RGS4 pot: inactive; MrgX1 ag: inactive; MrgX1 antag: inactive

How did O=[N+]([O-])c1cccc(-c2cn3nc(-c4ccccc4)c(-c4ccccc4)nc3n2)c1 do in these assays?
RGS4 inh: inactive; MrgX1 allo act: inactive; RGS4 pot: inactive; MrgX1 ag: inactive; MrgX1 antag: inactive

Results for O=S1(=O)N=C(N(CCO)/N=C/c2ccc(Cl)cc2)c2ccccc21 ?
RGS4 inh: inactive; MrgX1 allo act: inactive; RGS4 pot: inactive; MrgX1 ag: inactive; MrgX1 antag: inactive

Results for Cc1cc(C)c(C(=O)C(C)OC(=O)C2=COCCO2)cc1C (configuration not stated) ?
RGS4 inh: inactive; MrgX1 allo act: 7.6; RGS4 pot: inactive; MrgX1 ag: inactive; MrgX1 antag: inactive

What do the screens show for `O=C(NCC1CCN(Cc2ccc(Cl)cc2)CC1)C1CCCN(c2ncnc3c2nc2n3CCCCC2)C1` (configuration not stated)?
RGS4 inh: inactive; MrgX1 allo act: inactive; RGS4 pot: -7.2; MrgX1 ag: inactive; MrgX1 antag: inactive

How did O=c1oc2ccccc2cc1-c1csc(NN=C2CCCCC2)n1 do in these assays?
RGS4 inh: inactive; MrgX1 allo act: inactive; RGS4 pot: -7.5; MrgX1 ag: inactive; MrgX1 antag: inactive

What do the screens show for `O=C(c1ccco1)N1N=C2CCCCCC2C1(O)C(F)(F)F` (configuration not stated)?
RGS4 inh: inactive; MrgX1 allo act: inactive; RGS4 pot: inactive; MrgX1 ag: inactive; MrgX1 antag: inactive

How did Cc1cc(=O)[nH]c(SCC(=O)OCc2ccccc2)c1C#N do in these assays?
RGS4 inh: inactive; MrgX1 allo act: inactive; RGS4 pot: inactive; MrgX1 ag: inactive; MrgX1 antag: inactive

How did COc1cc(/C=C2\SC(N3CCc4ccccc4C3)=NC2=O)cc(OC)c1OC do in these assays?
RGS4 inh: inactive; MrgX1 allo act: inactive; RGS4 pot: inactive; MrgX1 ag: inactive; MrgX1 antag: inactive

Results for CC1CCN(CC(=O)Nc2ccccc2Sc2ccccc2)CC1 ?
RGS4 inh: inactive; MrgX1 allo act: inactive; RGS4 pot: -7.37; MrgX1 ag: inactive; MrgX1 antag: inactive

Results for COc1ccc(-c2nn(-c3ccccc3)cc2/C=C2/SC(=S)N(CCC(=O)O)C2=O)c(C)c1 ?
RGS4 inh: inactive; MrgX1 allo act: inactive; RGS4 pot: -7.69; MrgX1 ag: inactive; MrgX1 antag: inactive

How did C=CC[n+]1c(-c2ccc(Cl)cc2Cl)csc1Nc1c(C)n(C)n(-c2ccccc2)c1=O do in these assays?
RGS4 inh: inactive; MrgX1 allo act: inactive; RGS4 pot: inactive; MrgX1 ag: 28; MrgX1 antag: inactive

Results for Cc1cc(C)c(S(=O)(=O)n2ccc(-c3ccc(OCCN(C)c4ccccn4)cc3)n2)c(C)c1 ?
RGS4 inh: inactive; MrgX1 allo act: inactive; RGS4 pot: inactive; MrgX1 ag: inactive; MrgX1 antag: inactive

What do the screens show for `Cc1c(Cc2ccccc2)sc(/N=C/c2c(O)ccc3ccccc23)c1C(N)=O`?
RGS4 inh: inactive; MrgX1 allo act: inactive; RGS4 pot: inactive; MrgX1 ag: inactive; MrgX1 antag: -7.6

How did N#Cc1nc(COc2ccccc2)oc1N1CCOCC1 do in these assays?
RGS4 inh: inactive; MrgX1 allo act: inactive; RGS4 pot: -7.22; MrgX1 ag: inactive; MrgX1 antag: inactive
